Values belong to the compound of their own block, whether it stands above or below them.
Key:
E. coli RNAP TEC [1] = molecular target: T1, E. coli RNAP TEC (Escherichia coli, UniProt P0A8T7+P0A8V2); experiment: Time-resolved nucleotide addition; assay type: biochemical; details: i − 7 6-MI TECs; 200 µM NTP, 25°C
[2] = molecular target: GMP-extended TEC (TEC17), E. coli RNAP (Escherichia coli, UniProt P0A8T7+P0A8V2); assay type: binding
E. coli RNAP TEC [3] = molecular target: T1, E. coli RNAP TEC; experiment: PPi release, coupled PPase / MDCC-PBP stopped-flow assay; assay type: biochemical
TEC = details: absence of the next incoming substrate NTP; cited from earlier work
[4] = molecular target: TEC assembled with wild-type E. coli RNAP (Escherichia coli, UniProt P0A8T7+P0A8V2); experiment: Equilibrium TGT titration of extended TECs, fluorescence of base analogs; assay type: binding
Method in brief: (§1)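 E. coli RNAP TECs (template strand limiting at 1 µM) on a synthetic scaffold, with 6-MI or 2-AP in the template or 2-AP added at the RNA 3′ end. Extended 10 min at 25°C in TB10 (pH 7.5) with 5 µM substrate and 0.2 nM yeast PPase. TGT added afterwards, 5 min more. Emission peaks: 6-MI 420 nm (ex 340), 2-AP 375 nm (ex 330). KTGT from a dissociation-equilibrium fit; errors are SD of best-fit estimates.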

[5] = molecular target: TEC assembled using β′M932A RNAP (Escherichia coli, UniProt P0A8T7+P0A8V2, M932A); experiment: Equilibrium TGT titration of extended TECs, β′M932A RNAP; assay type: binding
Method in brief: as §1

[6] = molecular target: TEC assembled using β′R933A RNAP (Escherichia coli, UniProt P0A8T7+P0A8V2, R933A); experiment: Equilibrium TGT titration of extended TECs, β′R933A RNAP; assay type: binding; details: β′Arg933 substituted with alanine
Method in brief: as §1

[7] = molecular target: TEC assembled using β′H936A RNAP (Escherichia coli, UniProt P0A8T7+P0A8V2, H936A); experiment: Equilibrium TGT titration of extended TECs, β′H936A RNAP; assay type: binding; details: β′His936 substituted with alanine
Method in brief: as §1

ΔTL RNAP TEC = experiment: Equilibrium TGT titration of extended TECs, ΔTL RNAP; assay type: binding, Escherichia coli; details: AMP-extended TEC, TL domain replaced by a two-alanine linker
Method in brief: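 Two-alanine-linker ΔTL RNAP TECs (template strand limiting at 1 µM) with a base-analog fluorophore in the template. Extended 1.5 h at 25°C in TB10 (pH 7.5) with 5 µM substrate and 0.2 nM yeast PPase. TGT added post-catalytically for 5 min more. Fluorescence taken at the emission peak: 6-MI 420 nm (ex 340) or 2-AP 375 nm (ex 330). Titration fitted to dissociation-equilibrium equations.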

β′N458D TEC = β′N458D TEC (Escherichia coli, UniProt P0A8T7+P0A8V2, N458D); experiment: Equilibrium TGT titration of extended TECs, β′N458D RNAP; assay type: binding; details: AMP-extended β′N458D TEC
Method in brief: as §1

E. coli RNAP TEC [8] = molecular target: T1, E. coli RNAP TEC; assay type: biochemical; details: time-resolved, saturating TGT (5 µM)
RNAP = details: cited from earlier work

nucleotide addition, half-life (E. coli RNAP TEC [1]): ~20 ms
Compound: Nc1ncnc2c1ncn2[C@@H]1O[C@H](COP(=O)(O)O)[C@@H](O)[C@H]1O [AMP]

nucleotide addition, half-life (E. coli RNAP TEC [1]): ~8 ms
Compound: Nc1ccn([C@@H]2O[C@H](COP(=O)(O)O)[C@@H](O)[C@H]2O)c(=O)n1 [CMP]

decrease in fluorescence upon CMPcPP binding to the TEC [2]: ~15%
effect on fluorescence in the absence of TGT [2]: failed to increase fluorescence
effect on TGT action ([2]; templated CMPcPP): able to counter the effect of TGT
Compound: Nc1ccn([C@@H]2O[C@H](COP(=O)(O)CP(=O)(O)OP(=O)(O)O)[C@@H](O)[C@H]2O)c(=O)n1 [CMPcPP, cytidine-5′-[(α,β)-methyleno]triphosphate]

nucleotide addition, half-life (E. coli RNAP TEC [1]): ~20 ms
Compound: Nc1nc2c(ncn2[C@@H]2O[C@H](COP(=O)(O)O)[C@@H](O)[C@H]2O)c(=O)[nH]1 [GMP]

PPi to MDCC-PBP·Pi conversion rate (E. coli RNAP TEC [3]; 10 µM PPase): 120 s⁻¹
rate of PPi release from the TEC (E. coli RNAP TEC [3]; same TEC as Johnson et al., PPase-MDCC-PBP method): 120 s⁻¹
Compound: O=P(O)(O)OP(=O)(O)O [PPi, pyrophosphate]
rate of PPi release from the TEC (TEC): 2.9 s⁻¹

Compound: CC(=O)O[C@@H]1[C@H](N)[C@@H](OP(=O)(O)O)[C@@]2(C(=O)O)CS[C@@](O)(C(N)=O)[C@@H]1O2 [TGT, tagetitoxin]
quenching of the fluorescence of 3′ RNA 2-AP by TGT ([4]; 2-AP ribonucleoside monophosphate-extended TEC, wild-type): 2 fold
increase of apparent TGT binding constant relative to rNMP-extended TECs ([4]; TECs lacking a 2′-OH group at the RNA 3′ end): ~10 fold
increase in KTGT relative to rNMP-extended TECs ([4]; TECs lacking a 3′ OH group at the RNA 3′ end): approximately 5 fold
effect on translocation state of extended TECs ([4]; TGT added post-catalytically): quantitatively moves extended TECs into the pre-translocated state
quenching of the fluorescence of 3′ RNA 2-AP by TGT ([5]; 2-AP ribonucleoside monophosphate-extended β′M932A TEC): did not quench
apparent KTGT relative to wild-type TEC ([5]; β′M932A TEC, higher): 5 fold
increase in KTGT relative to wild-type [6]: > 7 fold
increase in KTGT relative to wild-type [7]: > 7 fold
response of TEC to TGT action (ΔTL RNAP TEC): completely resistant
move into the pre-translocated state at saturating TGT concentrations (β′N458D TEC): ≤ 20%
effect on forward translocation (E. coli RNAP TEC [8]): does not affect the rate of forward translocation
effect on pyrophosphorolysis (RNAP): strongly inhibit

nucleotide addition, half-life (E. coli RNAP TEC [1]): ~20 ms
Compound: O=c1ccn([C@@H]2O[C@H](COP(=O)(O)O)[C@@H](O)[C@H]2O)c(=O)[nH]1 [UMP]

Source: PMC3424550 (Nucleic Acids Research, 2012)
